Experimental data reported in ChEMBL document CHEMBL3407337, “Molecular design, synthesis and biological research of novel pyridyl acridones as potent DNA-binding and apoptosis-inducing agents” (Eur J Med Chem, 2015).
The source made the active and inactive calls. No cut-off for these calls is given here.

Experiments:
K562 [1] = test: Induction of apoptosis in human K562 cells assessed as early apoptotic cells at 1 uM after 48 hrs by annexin V/PI staining based flow cytometry (reference value: 3.89 %); assay type: functional
K562 [2] = test: Induction of apoptosis in human K562 cells assessed as early apoptotic cells at 2.5 uM after 48 hrs by annexin V/PI staining based flow cytometry (reference value: 3.89 %); assay type: functional
K562 [3] = test: Induction of apoptosis in human K562 cells assessed as late apoptotic cells at 2.5 uM after 48 hrs by annexin V/PI staining based flow cytometry (reference value: 0.26 %); assay type: functional
K562 [4] = test: Induction of apoptosis in human K562 cells after 48 hrs by annexin V/PI staining based flow cytometry; assay type: functional, cell-based
K562 [5] = test: Induction of apoptosis in human K562 cells assessed as cleavage of caspase-7 at 1 uM after 36 hrs by Western blot analysis; assay type: functional, cell-based
In short: (§1)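 K562 cells in 6 cm dishes treated 36 h at various concentrations. Cells lysed on ice for 0.5 h and spun at 20,000 g. Protein measured by BCA. Lysates run on 12% SDS-PAGE and transferred to PVDF. Membranes blocked in 5% milk and probed overnight at 4 °C with primary antibody against cleaved caspase-9, -7, -3, cleaved PARP or Bcl-XL.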

K562 [6] = test: Induction of apoptosis in human K562 cells assessed as cleavage of PARP at 1 uM after 36 hrs by Western blot analysis; assay type: functional, cell-based; in short: as §1
K562 [7] = test: Induction of apoptosis in human K562 cells assessed as reduction in Bcl-XL protein expression at 1 uM after 36 hrs by Western blot analysis; assay type: functional, cell-based; in short: as §1
NCI-H520 = test: Antiproliferative activity against human NCI-H520 cells after 48 hrs by MTT assay; assay type: functional, cell-based; details: NCI-H520, 48 h
In short: (§2)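 Adherent lines seeded at 6×10^3 cells/well and allowed 12 h attachment. Media: NCI-H520 and HeLa RPMI-1640; HepG2, MCF-7, CNE-2, A375, A172 and U118-MG DMEM; U251 MEM-EBSS; all with 10% FBS, 37 °C, 5% CO2. Dosed 48 h at final 50, 25, 10, 1 and 0.1 μM. MTT 4 h, formazan dissolved in DMSO, A490. IC50 from the dose series.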

A-375 = test: Antiproliferative activity against human A375 cells after 48 hrs by MTT assay; assay type: functional, cell-based; details: A-375, 48 h; in short: as §2
HeLa = test: Antiproliferative activity against human HeLa cells after 48 hrs by MTT assay; assay type: functional, cell-based; in short: as §2
[8] = Antiproliferative activity against human CNE2 cells after 48 hrs by MTT assay; assay type: functional, cell-based; details: CNE-2, 48 h; in short: as §2
[9] = Antiproliferative activity against human U118MG cells after 48 hrs by MTT assay; assay type: functional, cell-based; details: U-118-MG; in short: as §2
HepG2 = test: Antiproliferative activity against human HepG2 cells after 48 hrs by MTT assay; assay type: functional, cell-based; details: HepG2, 48 h; in short: as §2
MCF7 = test: Antiproliferative activity against human MCF7 cells after 48 hrs by MTT assay; assay type: functional, cell-based; details: MCF7, 48 h; in short: as §2
Calf thymus DNA = test: Binding affinity to calf thymus DNA at 10 uM after 5 mins by fluorescence emmission spectroscopic method; assay type: nucleic-acid assay; details: Bos taurus
In short: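 Compound at final 10 μM in 5 mM Tris-HCl, 50 mM NaCl, pH 7.2. ct DNA added to final 0–100 μM. Incubated 5 min. Emission recorded with excitation 425 nm. F/F0 plotted against [DNA]/[compound].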

Bos taurus = species on record: Bos taurus; test: Displacement of ethidium bromide from calf thymus DNA assessed as quenching constant up to 30 uM after 5 mins by competitive binding fluorescence method
In short: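 EB final 10 μM with ct DNA 40 μM in Tris-HCl/50 mM NaCl, pH 7.2. Compound added at final 0, 5, 10, 20 and 30 μM. Incubated 5 min, excitation 366 nm, emission near 600 nm. Quenching constant from the Stern–Volmer fit F0/F = 1 + K[Q].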

[10] = target: T1, DNA topoisomerase 1 (Homo sapiens) (UniProt P11387); test: Inhibition of recombinant human Topo1-mediated relation of supercoiled pBR322 DNA at 50 uM after 30 mins by agarose gel electrophoresis
T1 sequence (whole entry): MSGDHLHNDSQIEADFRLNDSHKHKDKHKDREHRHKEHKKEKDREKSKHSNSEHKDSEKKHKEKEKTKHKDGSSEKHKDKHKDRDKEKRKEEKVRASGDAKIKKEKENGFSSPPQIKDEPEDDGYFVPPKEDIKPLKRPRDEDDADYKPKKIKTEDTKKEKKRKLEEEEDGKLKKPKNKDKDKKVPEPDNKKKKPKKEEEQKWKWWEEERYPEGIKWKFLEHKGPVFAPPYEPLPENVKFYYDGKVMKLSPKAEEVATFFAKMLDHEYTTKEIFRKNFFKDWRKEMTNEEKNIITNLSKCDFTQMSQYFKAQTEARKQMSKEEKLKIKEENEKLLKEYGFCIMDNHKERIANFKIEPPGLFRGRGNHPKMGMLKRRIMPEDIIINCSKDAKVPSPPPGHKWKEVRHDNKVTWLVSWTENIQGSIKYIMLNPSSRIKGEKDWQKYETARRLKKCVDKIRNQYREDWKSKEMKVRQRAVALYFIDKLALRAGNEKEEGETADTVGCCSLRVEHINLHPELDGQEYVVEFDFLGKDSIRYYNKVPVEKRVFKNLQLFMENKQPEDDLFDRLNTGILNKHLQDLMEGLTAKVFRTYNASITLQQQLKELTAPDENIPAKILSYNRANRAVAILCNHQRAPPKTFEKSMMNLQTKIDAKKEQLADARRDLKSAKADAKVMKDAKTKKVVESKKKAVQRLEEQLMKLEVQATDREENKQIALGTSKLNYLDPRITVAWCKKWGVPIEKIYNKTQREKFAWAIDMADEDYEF
In short: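 pBR322 at 100 ng with 1.0 unit recombinant human topo I. Incubated 30 min at 37 °C in 35 mM Tris-HCl pH 8.0, 5 mM MgCl2, 72 mM KCl, 0.01% BSA, 2 mM spermidine and 5 mM DTT. Run on 1% agarose in TAE at 100 V for 25 min. EB-stained gel viewed under UV.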

K562 [11] = test: Induction of apoptosis in human K562 cells assessed as early apoptotic cells at 0.05 uM after 48 hrs by annexin V/PI staining based flow cytometry (reference value: 3.89 %); assay type: functional
K562 [12] = test: Induction of apoptosis in human K562 cells assessed as late apoptotic cells at 0.05 uM after 48 hrs by annexin V/PI staining based flow cytometry (reference value: 0.26 %); assay type: functional
K562 [13] = test: Induction of apoptosis in human K562 cells assessed as early apoptotic cells at 0.5 uM after 48 hrs by annexin V/PI staining based flow cytometry (reference value: 3.89 %); assay type: functional
K562 [14] = test: Induction of apoptosis in human K562 cells assessed as late apoptotic cells at 0.5 uM after 48 hrs by annexin V/PI staining based flow cytometry (reference value: 0.26 %); assay type: functional

**Q.** Which Activity (K562 [1]) does the source give for Cc1cccc2c(=O)c3c(NCc4ccncc4)ccc(C(=O)NCCN(C)C)c3[nH]c12 here?
**A.** 27.06%

**Q.** What about the Activity (K562 [2]) of the same compound?
**A.** 54.93%

**Q.** And the Activity (K562 [3])?
**A.** 20.24%

**Q.** And the Activity (K562 [4])?
**A.** Dose-dependent effect

**Q.** And the Activity (K562 [5])?
**A.** Active

**Q.** And the Activity (K562 [6])?
**A.** Active

**Q.** And the Activity (K562 [7])?
**A.** Active

**Q.** What about the IC50 (NCI-H520) of the same compound?
**A.** 1030 nM

**Q.** What about the IC50 (A-375) of the same compound?
**A.** 160 nM

**Q.** And the IC50 (HeLa)?
**A.** 3790 nM

**Q.** What about the IC50 [8] of the same compound?
**A.** 980 nM

**Q.** And the IC50 [9]?
**A.** 1080 nM

**Q.** And the IC50 (HepG2)?
**A.** 320 nM

**Q.** What about the IC50 (MCF7) of the same compound?
**A.** 2550 nM

**Q.** And the Activity (Calf thymus DNA)?
**A.** Active

**Q.** What about the Kq (Bos taurus) of the same compound?
**A.** 1 ×10⁴ /M

**Q.** What about the inhibition [10] of the same compound?
**A.** Active

**Q.** And the Activity (K562 [11])?
**A.** 8.98%

**Q.** And the Activity (K562 [12])?
**A.** 0.49%

**Q.** And the Activity (K562 [13])?
**A.** 23.13%

**Q.** And the Activity (K562 [14])?
**A.** 2.13%
